Measurements reported in publication PMC3667888 (Channels, 2013).
Residue numbers refer to the chain shown, from its start.

Legend:
[1] = molecular target: T1, wild-type Kv4.2/KChIP1b channels (Rattus norvegicus, UniProt Q63881); type: cell-based
T1 sequence (Q63881 1-630): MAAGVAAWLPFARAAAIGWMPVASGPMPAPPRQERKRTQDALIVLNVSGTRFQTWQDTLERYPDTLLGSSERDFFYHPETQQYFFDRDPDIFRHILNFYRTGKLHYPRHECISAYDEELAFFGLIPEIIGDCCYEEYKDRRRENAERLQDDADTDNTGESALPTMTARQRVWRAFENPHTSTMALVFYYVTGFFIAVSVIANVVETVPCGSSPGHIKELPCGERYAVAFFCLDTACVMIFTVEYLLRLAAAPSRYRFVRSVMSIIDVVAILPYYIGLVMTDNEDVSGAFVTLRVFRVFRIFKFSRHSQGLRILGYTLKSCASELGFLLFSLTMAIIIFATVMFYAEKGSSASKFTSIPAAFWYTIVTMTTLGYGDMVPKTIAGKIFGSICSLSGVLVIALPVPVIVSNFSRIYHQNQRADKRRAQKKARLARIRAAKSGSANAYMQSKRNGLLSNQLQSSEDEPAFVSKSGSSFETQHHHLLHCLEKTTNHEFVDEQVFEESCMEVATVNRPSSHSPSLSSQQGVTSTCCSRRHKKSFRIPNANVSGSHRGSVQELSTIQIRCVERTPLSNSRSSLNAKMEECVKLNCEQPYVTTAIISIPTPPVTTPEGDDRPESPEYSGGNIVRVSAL
Method in brief: (§1)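 Rat Kv4.2 (WT or QuikChange mutant) RNA co-injected equimolar with KChIP1b, 5–10 ng/oocyte, into Xenopus oocytes held 1–5 d at 17–19 °C. Two-electrode voltage clamp at room temperature in perfused Na/K methanesulfonate HEPES saline, pH 7.4–7.5, with P/−4 or P/−6 leak subtraction. Peak current at +40 mV (from −90 mV) after 10 min of 10 μM AA is expressed relative to pre-AA current. Mean ± SE, n = cells.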

[2] = molecular target: T2, Kv4.2 G314F mutant channels (co-injected with KChIP1b) (Rattus norvegicus, UniProt Q63881, G314F); assay: Two-electrode voltage clamp, G314F mutant Kv4.2/KChIP1b in Xenopus oocytes; type: cell-based; details: read-out: inhibition of the peak K+ current
T2 sequence (Q63881 1-630 G314F): T1 sequence (Q63881 1-630) with G314F
Method in brief: as §1

[3] = molecular target: T3, Kv4.2 R311Q mutant channels (co-injected with KChIP1b) (Rattus norvegicus, UniProt Q63881, R311Q); assay: Two-electrode voltage clamp, R311Q mutant Kv4.2/KChIP1b in Xenopus oocytes; type: cell-based; details: 10 µM AA, 10 min
T3 sequence (Q63881 1-630 R311Q): T1 sequence (Q63881 1-630) with R311Q

[4] = tested on: group of mutant Kv4.2 channels (V261F, K318Q, V261F/K318Q); assay: Two-electrode voltage clamp, grouped mutant Kv4.2 channels; type: cell-based, rat; details: 10 µM AA
Method in brief: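 Xenopus oocytes co-expressing rat Kv4.2 (WT or mutant) with equimolar KChIP1b were recorded by two-electrode voltage clamp at room temperature. Peak conductance was calculated as G = I/(Vm − Vh), with Vh = −100 mV, and normalized to each cell's Gmax. It was plotted against step potential without and with 10 μM AA and fit to a first-order Boltzmann function to give V1/2 and slope.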

For `CCCCC/C=C\C/C=C\C/C=C\C/C=C\CCCC(=O)O` [AA, arachidonic acid], the “V1/2 of conductance-voltage curve with AA” value ([1]; 10 µM AA, WT) was −13.4 mV, the “rightward shift in V1/2 of the conductance-voltage relationship in the presence of AA” value ([1]; 10 µM AA, WT) was “+7 mV” and the “slope factor (k) of Boltzmann fit with AA” value ([1]; 10 µM AA, WT) was 12.1. For the same compound, the “decrease in Kv4.2 currents” value ([1]; 10 µM AA, n = 3, same batch of oocytes as Kv1.2/2.1, +40 mV test potential) was 30.7 ± 1.8%, the Kd ([1]; fitted Kd for AA inhibition of peak current, Hill equation, nH = 1, +40 mV, 1 to 300 µM AA, WT) was 21.1 µM and the inhibition at 10 µM ([1]; read-out: inhibition of the peak K+ current) was 30%. The inhibition at 10 µM [2] was 22%, the “inhibition of peak K+ current by AA, effect of mutation” value [3] was “did not significantly disrupt the inhibitory effects of AA” and the “average shift in V1/2 in the presence of AA for the three mutant constructs” value [4] was “+5.7 mV”.
